Results published in article PMC3483449 (FEBS letters, 2012).

What was measured:
mouse AA3 [1] = biological target: T1, mouse AA3 (Mus musculus, UniProt Q91XE4); test: Inhibition of Co2+-dependent endopeptidase activity of AA3; type: biochemical; details: 1 mg/ml Pefabloc SC
T1 sequence (Q91XE4 1-318): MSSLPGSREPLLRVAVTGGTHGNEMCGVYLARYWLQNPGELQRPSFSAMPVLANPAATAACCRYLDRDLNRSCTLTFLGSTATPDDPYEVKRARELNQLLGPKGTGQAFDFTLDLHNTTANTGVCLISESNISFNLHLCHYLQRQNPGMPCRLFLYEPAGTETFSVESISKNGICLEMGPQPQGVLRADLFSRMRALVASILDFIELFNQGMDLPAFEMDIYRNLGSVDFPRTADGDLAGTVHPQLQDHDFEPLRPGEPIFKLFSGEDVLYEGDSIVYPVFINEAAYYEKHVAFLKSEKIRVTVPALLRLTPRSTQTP
Procedure, shortened: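 Cleavage reaction with N-terminally Strep(II)-tagged mouse AA3 (E. coli-expressed, Streptactin-purified): 3 µM enzyme plus 1 mM peptide or 0.1 mM His-tagged HCV core protein (aa 1–177) in 50 mM Tris-HCl pH 7.5 with 1 mM CoCl2, incubated 18 h at 37°C. Products were diluted to 50 µM peptide, then analysed by reverse-phase HPLC with UV and on-line ionspray triple-quadrupole MS. Cleavage sites were assigned from masses.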

mouse AA3 [2] = biological target: T1, mouse AA3; test: Peptide cleavage catalyzed by AA3; type: biochemical; details: 3 μM AA3, 1 mM peptide or 0.1 mM HCVCP, 50 mM Tris-HCl pH 7.5, 1 mM CoCl2, 18 h, 37°C; LC-MS
Procedure, shortened: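 Recombinant mouse AA3 (N-terminal Strep(II) tag, expressed in E. coli, Streptactin-purified) was incubated with N-acetylated or free peptides, or with His-tagged HCV core aa 1–177 (genotype 1). Aliquots were diluted in water to 50 μM peptide, then run by reverse-phase HPLC (0.1% formic acid, 0–100% acetonitrile over 60 min) with UV and triple-quadrupole ESI-MS detection (m/z 300–2000). Cleavage sites were assigned from fragment masses.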

mouse aminoacylase 3 = biological target: T2, mouse aminoacylase 3 (mouse, UniProt Q91XE4 1-318); test: SPR
T2 sequence (looked up): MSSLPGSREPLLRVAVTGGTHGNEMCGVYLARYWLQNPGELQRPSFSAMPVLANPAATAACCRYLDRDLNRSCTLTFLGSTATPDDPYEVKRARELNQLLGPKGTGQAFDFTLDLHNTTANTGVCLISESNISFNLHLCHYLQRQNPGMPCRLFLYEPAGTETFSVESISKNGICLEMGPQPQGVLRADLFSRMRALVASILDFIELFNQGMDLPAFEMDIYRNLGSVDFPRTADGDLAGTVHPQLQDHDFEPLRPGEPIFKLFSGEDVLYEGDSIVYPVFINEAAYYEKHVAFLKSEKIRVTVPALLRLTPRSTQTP

Cl.NCCc1ccc(S(=O)(=O)F)cc1 [Pefabloc SC]
Inhibition of Co2+-dependent endopeptidase activity of AA3 (mouse AA3 [1]): ~ 50%

casein
Hydrolysis (cleavage) by AA3 (mouse AA3 [2]): not hydrolyzed

insulin B chain: standard protease substrate
Hydrolysis (cleavage) by AA3 (mouse AA3 [2]): not hydrolyzed

STLPKPQRKTKRNTIRRPQDVKFPGG [HCVCP-long peptide (aa. 2-27)]
Kd (mouse aminoacylase 3): 142 ± 11 µM
